ARFGAP1 inh = inhibits rat ARF GTPase activating protein 1; 0.26% of 360,000 active; inhibition, % at 16.5 µM; Q62848; Arfgap1-stimulated ARF1 GTP hydrolysis, GDP FP detection;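 active = inhibition above a per-plate limit, mean inhibition of low control wells plus 3 SD, cut at about 25% in these data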
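Assay system: purified rat His6-Arfgap1 residues 1-136 (GAP domain); Reagent: human Δ17 ARF1 bound to GTP; Dosing: 16.5 µM single point, 1.26% DMSO; Times: GTP hydrolysis reaction 2 h at 25 °C; Signal: FP, GDP Alexa 633 tracer displaced from anti-GDP antibody, 620/688 nm; Measure: % inhibition from polarization.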
HGIII-sPLA2 inh = Inhibits HGIII-sPLA2 liposome hydrolysis, primary screen | QFRET BODIPY PC-A2 liposome hydrolysis, fluorescence | Q9NZ20 | 0.56% of 370,000 active | inhibition, % at 12.2 µM | AID 743126;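 active = inhibition above mean plus 3 SD of compounds lying within the high and low control bounds, cut at about 19% in these data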
Target sequence (Q9NZ20 whole entry, looked up): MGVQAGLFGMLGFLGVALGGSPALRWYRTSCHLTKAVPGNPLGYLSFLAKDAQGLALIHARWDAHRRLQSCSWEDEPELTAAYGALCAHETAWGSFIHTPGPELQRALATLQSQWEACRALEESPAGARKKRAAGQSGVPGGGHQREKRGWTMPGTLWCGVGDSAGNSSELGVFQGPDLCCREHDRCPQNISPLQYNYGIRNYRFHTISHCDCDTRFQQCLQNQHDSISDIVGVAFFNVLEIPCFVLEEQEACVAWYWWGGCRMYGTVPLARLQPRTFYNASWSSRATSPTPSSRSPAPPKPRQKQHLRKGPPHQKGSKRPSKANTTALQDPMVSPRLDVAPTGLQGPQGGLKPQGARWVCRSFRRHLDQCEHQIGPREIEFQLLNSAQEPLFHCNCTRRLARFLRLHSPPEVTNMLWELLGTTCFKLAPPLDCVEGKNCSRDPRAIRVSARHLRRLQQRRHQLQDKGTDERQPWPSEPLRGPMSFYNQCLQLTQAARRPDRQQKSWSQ
SKKanGAS inh = inhibitors of SKKanGAS S. pyogenes growth in kanamycin (SK-promoter or general growth effect). BacTiter-Glo, 6 h. inhibition, % at 7.5 µM. 1.3% of 300,000 active. AID 1662;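 active = mean replicate score, as percent of positive control median, at least 50; inconclusive = mean below 50 but one replicate at or above 50; inactive = mean and every replicate below 50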;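 note: strain carries kanamycin resistance gene driven by streptokinase promoter and grows in 40 µg/ml kanamycin; loss of luminescence reflects streptokinase promoter inhibition or plain growth inhibition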
ASAP1 inh = blocks human ASAP1-stimulated Arf1 GTP hydrolysis | 0.19% of 360,000 active | GDP FP detection | inhibition, % at 16.5 µM | AID 624377; in the data active = inhibition above about 25%
Calb FLC = C. albicans growth modulation with fluconazole | C. albicans CaCi-2 + fluconazole, Alamar Blue growth, 48 h | growth inhibition, % (no concentration beside the values) | 0.57% of 300,000 active | AID 1979;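 active = growth inhibition above about 58% in most replicates, limit read from the data, passing the limit was not always enough; inconclusive = exactly half the replicates above a set limit; inactive = most replicates below a set limit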;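 note: all wells also contain fluconazole at 8 µg/ml as a sub-toxic cotreatment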
hGIII sPLA2 conf = human GIII-sPLA2 inhibition, confirmation | shares compounds with HGIII-sPLA2 inh | recombinant hGIII-sPLA2, BODIPY PC-A2 QFRET fluorescence | inhibition, % at 12.2 µM | 34% of 2,000 active;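 active = mean inhibition across triplicates above the hit cutoff set in the earlier primary screen, cut at about 19% in these data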
535nm interf = optically interferes with 535nm fluorescence in sPLA2 counter-screen; BODIPY FL product fluorescence interference, QFRET; shares compounds with HGIII-sPLA2 inh; 8.5% of 2,000 active; inhibition, % at 12.2 µM; AID 743282;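 active = average inhibition above the solvent-only control mean plus 3 SD, cut at about 6% in these data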
535nm interf DR = interferes with 535nm fluorescence in dose response counter-screen. shares compounds with HGIII-sPLA2 inh. BODIPY FL product fluorescence interference, cell-free. IC50, µM. 240 tested, under 10 active. AID 743455;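 active = IC50 at or below 10 µM; inactive = IC50 above 10 µM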
Hits are given with their value; i = inactive; ? = inconclusive; nt = not tested or not shown; ! = repeats disagree. A selection: hits, their analogues and other compounds. The true share with any hit is near 2.3%.

SMILES	ARFGAP1 inh	HGIII-sPLA2 inh	SKKanGAS inh	ASAP1 inh	Calb FLC	hGIII sPLA2 conf	535nm interf	others
CCCCN1CNC(=S)N(Cc2ccccc2)C1	i	27.8	i	i	i	i	i
Cc1noc(C)c1C(=O)N1CCC1(C)C(=O)NS(=O)(=O)c1cccc(Cl)c1 (stereo unspecified)	i	i	nt	i	nt	nt	nt
Cc1cc(C(=O)N/N=C/c2cccc([N+](=O)[O-])c2)c2ccccc2n1	i	i	i	i	i	nt	nt
CCOC(=O)CC[C@@H]1CC[C@]2(CCCN(Cc3nccn3C)C2)O1	nt	i	nt	nt	nt	nt	nt
CN(C)c1cccc(/C=C2\CC3(OC(=O)c4ccc(F)cc4)CCCN2C3)c1 (stereo unspecified)	nt	i	nt	nt	nt	nt	nt
COc1ccc(C(=O)NNC(=S)NC(=O)c2ccco2)cc1	i	20.0	80.9	i	?	24.2	i
COc1cc(C(=O)Nc2cccc(-c3nc4cc(C)ccc4o3)c2)cc(OC)c1OC	i	19.3	i	i	i	i	i
CCCCN(CCCC)C(=S)NC(=O)c1ccccc1Cl	i	30.2	i	i	i	i	i
Cc1ccc(Cc2cnc(NC(=O)c3ccco3)s2)cc1	i	i	i	i	?	nt	nt
COC1C=COC2(C)Oc3c(C)c(O)c4c(O)c(c(CN5CCN(C)CC5)c(O)c4c3C2=O)NC(=O)C(C)=CC=CC(C)C(O)C(C)C(O)C(C)C(OC(C)=O)C1C (stereo unspecified)	i	i	nt	i	nt	nt	nt
COc1cccc(N=NC2C(=O)N(C(N)=S)N=C2C)c1 (stereo unspecified)	i	23	i	i	i	i	i
CC(C)(C)c1ccc(C#C[C@@H]2C=C[C@@H](O)[C@@H](CO)O2)cc1	i	20	nt	i	nt	i	i
CCOc1ccc(C=NNC(=O)c2cc(-c3ccc(Cl)cc3)n[nH]2)cc1	nt	i	nt	nt	nt	nt	nt
Cc1cccnc1NC(=S)Nc1ccc(F)cc1F	i	20	i	i	i	21	i
Cc1ccc(C(=O)Cc2ccccc2)c(O)c1	i	i	nt	i	nt	nt	nt
COC(=O)c1cnc(Nc2nc(C(N)Cc3ccc(Cl)cc3)cs2)nc1C(F)(F)F (stereo unspecified)	i	27.0	nt	i	nt	i	i
Oc1cccc(/C=N/NC(=S)Nc2cccnc2)c1O	i	34.3	i	i	i	20.8	i
CC(C)(C)C(=O)NC(=S)Nc1ccc(C(F)(F)F)cc1	i	21.0	i	i	i	i	i
Cc1ccc(C)c(NC(=S)Nc2ncccc2C)c1	i	19	i	i	i	i	i
CC1(c2nnnn2C2CCCCC2)CSCC(=O)N1CCc1ccc(O)cc1 (stereo unspecified)	nt	i	nt	nt	nt	nt	nt
Cc1cccc(NC(=O)CN2CCN(C(=O)C3CCC3)CC2)c1C	i	21	nt	i	nt	i	i
Cc1ccc(CN2CCN(/N=C/c3ccc(N(C)C)cc3)CC2)cc1	i	21.5	i	i	i	i	i
COc1ccccc1Nc1nc(NCc2ccco2)c2ccccc2n1	i	i	i	i	i	nt	nt
COc1ccccc1C(=O)NCCC(=O)Nc1nc2ccccc2[nH]1	i	i	i	i	nt	nt	nt
O=S(=O)(c1ccc(-c2n[nH]c(=S)o2)cc1)N1CCCCC1	i	i	i	i	i	nt	nt
SMILES	ARFGAP1 inh	HGIII-sPLA2 inh	SKKanGAS inh	ASAP1 inh	Calb FLC	hGIII sPLA2 conf	535nm interf	others
C/C=C/c1ccc([C@@H]2[C@H](CO)N(S(C)(=O)=O)[C@H]2CN(C)C(=O)CC)cc1	nt	i	nt	nt	nt	nt	nt
C[C@H]1[C@@H](OC(=O)NC2CCCCC2)CC[C@@]23CCCN2C(=O)CCC[C@@H]13	nt	i	nt	nt	nt	nt	nt
CC(Oc1ccc(Cl)cc1)C(=O)NNC(=S)NC(=O)c1ccco1 (stereo unspecified)	i	27.9	91.8	i	?	36.1	i	535nm interf DR=i
CCCCCCCCN1C(=O)[C@@H](CC(=O)N2CCCCC2)C[C@@]2(C(=O)OC)C1=C[C@H](COCc1ccccc1)O[C@@H]2C	nt	i	nt	nt	nt	nt	nt
Cc1cc(C)n2nc(CNS(=O)(=O)c3ccc(C(C)(C)C)cc3)nc2n1	i	i	nt	i	nt	nt	nt
CC(=O)Nc1sc2c(c1-c1nc3ccccc3s1)CNC2	nt	i	nt	nt	nt	nt	nt
Cc1cc(C)c2c(c1)/C(=N/Nc1ccc(S(N)(=O)=O)cc1[N+](=O)[O-])CCC2	i	19.6	i	i	i	i	7.5
O=C1c2ccccc2CN1CCSC(=S)N1CCOCC1	i	21	i	i	i	i	i

Assay outcomes as filed in PubChem.
